Assay results reported in ChEMBL document CHEMBL1122155, “Synthesis and biological evaluation of novel pyrimidine nucleoside analogues of 1,4-oxathiane, 1,4-dithiane, and 1,4-dioxane” (1982).
Several values for one entry are separate records, joined by “and”; a condition that tells them apart may be missing. Equal entries are not always repeated.

Experiments:
K562 [1] = assay: In vitro antitumor activity against human erythroleukemia K-562 cells; format: functional
Summary of the method: (§1)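 L1210 and K-562 cells grown in RPMI 1640 with 10% fetal calf serum plus penicillin/streptomycin. Suspensions of 10^3–10^4 cells/mL were plated, and compound (Me2SO stock diluted in medium) was added the following day. Final Me2SO was 0.5%, with two wells per concentration. Cells were counted by Coulter counter at 5–6 days. ID50 was taken from log-log concentration vs cell number plots, with untreated controls as 100%.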

K562 [2] = assay: In vitro antitumor activity (tumor cell growth inhibition) against human erythroleukemia K-562 cells; format: functional; summary of the method: as §1
L1210 [3] = assay: In vitro antitumor activity against mouse […] leukemia L1210 cells; format: functional; summary of the method: as §1
L1210 [4] = assay: In vitro antitumor activity (tumor cell growth inhibition) against mouse […] leukemia L1210; format: functional; summary of the method: as §1
K562 [5] = assay: In vitro antitumor activity (tumor cell growth inhibition) against human erythroleukemia K-562; format: functional; summary of the method: as §1
L1210 [6] = assay: In vitro antitumor activity against mouse […] leukemia L1210; format: functional
Summary of the method: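 L1210 cells in RPMI 1640 with 10% fetal calf serum and penicillin/streptomycin were seeded at 10^3-10^4 cells/mL. Compounds were dissolved in Me2SO, diluted in medium, and added the next day (final 0.5% Me2SO, matching controls), in duplicate wells. After 5-6 days, before controls peaked, cells were Coulter-counted. ID50 was read from log-log concentration vs cell-number plots, with controls as 100%.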

MDAY-D2 = assay: In vitro antitumor activity (tumor cell growth inhibition) against MDAY-D2 cells; format: functional, Mus musculus
Summary of the method: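 MDAY-D2 cells in Alpha MEM with 10% fetal calf serum, penicillin and streptomycin. Seeded at 10^3–10^4 cells/mL. Next day, compound dissolved in Me2SO and diluted in medium was added (final 0.5% Me2SO), with duplicate wells per concentration. Coulter counts after 5–6 days, before controls reached maximal density. ID50 was read from log-log plots of concentration vs cell number, with controls as 100%.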

Q: With O=c1[nH]c(=O)n(C2COCC[S+]2[O-])cc1F (stereo not drawn) as the molecule, how does the ID50 (K562 [1]) read?
A: Its ID50 is greater than 1010 µM.

Q: And the ID50 (K562 [2])?
A: Its ID50 is greater than 990 µM.

Q: For Cc1cn(C2CSCCS2)c(=O)[nH]c1=O (stereo not drawn), which ID50 (L1210 [3]) is on record?
A: The ID50 was 0.23 mM l-1 and 0.21 mM l-1.

Q: What about the ID50 (K562 [1]) of the same molecule?
A: Its ID50 is 670 µM.

Q: With O=c1[nH]c(=O)n(C2=COCCS2)cc1F as the molecule, how does the ID50 (L1210 [4]) read?
A: The ID50 was 20 µM.

Q: And the ID50 (K562 [5])?
A: The ID50 was 380 µM.

Q: With O=c1[nH]c(=O)n(C2CCCO2)cc1F (stereo not drawn) [TEGAFUR] as the molecule, how does the ID50 (L1210 [6]) read?
A: Its ID50 is 8.4 µM.

Q: Which results are given for O=c1[nH]cc(F)c(=O)[nH]1 [FLUOROURACIL]?
A: ID50 (MDAY-D2): 0.2 µM; ID50 (K562 [1]): 0.0023 mM l-1 and 0.0046 mM l-1

Q: O=c1[nH]c(=O)n(C2CSCCS2)cc1F (stereo not drawn) was tested. Which ID50 (MDAY-D2) did it give?
A: The ID50 was 500 µM.

Q: What about the ID50 (L1210 [3]) of the same molecule?
A: The ID50 was 0.65 mM l-1 and 0.23 mM l-1.

Q: What about the ID50 (K562 [1]) of the same molecule?
A: Its ID50 is greater than 1020 µM.

Q: For O=c1[nH]c(=O)n(C2COCCO2)cc1F (stereo not drawn), which ID50 (MDAY-D2) is on record?
A: Its ID50 is greater than 1000 µM.

Q: And the ID50 (L1210 [3])?
A: Its ID50 is greater than 970 µM.

Q: What about the ID50 (K562 [1]) of the same molecule?
A: The ID50 was >1.09 mM l-1 and >0.97 mM l-1.

Q: Which results are given for O=c1[nH]c(=O)n(C2COCCS2)cc1F (stereo not drawn)?
A: ID50 (MDAY-D2): 4600 µM; ID50 (L1210 [3]): > 1060 µM; ID50 (K562 [1]): >1.06 mM l-1 and >1.05 mM l-1

Q: O=c1[nH]c(=O)n(C2CSCCO2)cc1F (stereo not drawn) was tested. Which ID50 (MDAY-D2) did it give?
A: The ID50 was 1400 µM.

Q: What about the ID50 (L1210 [3]) of the same molecule?
A: The ID50 was greater than 1010 µM.

Q: And the ID50 (K562 [1])?
A: The ID50 was >1 mM l-1 and 0.46 mM l-1.

Q: With O=c1ccn(C2CSCCS2)c(=O)[nH]1 (stereo not drawn) as the molecule, how does the ID50 (L1210 [3]) read?
A: Its ID50 is 240 µM.

Q: What about the ID50 (K562 [1]) of the same molecule?
A: Its ID50 is greater than 1050 µM.
